In publication PMC4561049 (Drugs in R&D, 2015):

What was measured:
[1] = test system: patients with moderate-to-severe COPD; assay: Population pharmacodynamic Emax model of day 29 trough FEV1 in COPD patients; assay type: in vivo, human
Method in brief: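 COPD patients (≥40 y, ≥10 pack-years) received inhaled DISKUS test compound for 4 weeks: 100, 400 or 800 μg once daily (morning) or 100, 200 or 400 μg twice daily. Day 29 trough FEV1 (Vitalograph) was the mean of the 11 and 12 h post-evening-dose readings on day 28. An Emax model on total daily dose, with both regimens pooled, was fitted in NONMEM 7 (FOCE with interaction).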

[2] = test system: patients with moderate-to-severe COPD; assay: Relationship between systemic exposure; assay type: in vivo, human; conditions: 0 to 4 h, day 1 and day 28; 100-800 μg once daily, 100-400 μg twice daily
Method in brief: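 Individual observed plasma Cmax was plotted against maximum glucose, heart rate, QTcF (Fridericia correction) and potassium over 0–4 h on day 1 and day 28. Relationships were explored graphically only. Placebo Cmax was set to 0 pg/mL, and below-LLOQ values were plotted as 12.5 pg/mL (half of the 25 pg/mL LLOQ).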

[3] = test system: patients with COPD; conditions: 1200 µg once daily; cited from earlier work
[4] = test system: patients with moderate-to-severe COPD; conditions: cited from earlier work
[5] = assay type: in vivo, human
Method in brief: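 Plasma sampling on day 28 in a subset of patients at overnight sites, after both the morning and the evening inhaled doses: 1 h–0 min pre-dose, then 0–30 min, 30 min–2 h, 2–6 h and 6–11 h post-dose. Samples were assayed by HPLC–MS (LLOQ 25 pg/mL), and concentrations were log-transformed. A two-compartment model with first-order absorption was fitted in NONMEM 7 by Monte Carlo importance sampling.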

- Relationship between maximum glucose and individual observed Cmax [2]: No clear relationships
- Relationship between minimum potassium and individual observed Cmax [2]: No clear relationships
- Vd/F ([5]; human, plasma, inhaled): 6.26 L
- Interindividual variability CL/F ([5]; population PK model, column head Log estimate): 0.594
Structure (SMILES): COc1cc(NC(=O)CCN2CCC(OC(=O)Nc3ccccc3-c3ccccc3)CC2)c(Cl)cc1CNC[C@H](O)c1ccc(O)c2[nH]c(=O)ccc12 [GSK961081, batefenterol]
- Intercept for E0 (FEV1 at zero dose) ([1]; Emax model of day 29 trough FEV1, 347 COPD patients): 0.0650 L
- ED50 (dose producing 50 % of the maximum effect) ([1]; Emax model of day 29 trough FEV1 versus total daily dose, 347 COPD patients): 152 µg
- Difference between once-daily and twice-daily dosing for day 29 trough FEV1 ([1]; influence of dosing regimen on the PD model): no apparent difference
- Relationship between maximum QTcF and individual observed Cmax [2]: No clear relationships
- Relationship between maximum heart rate and individual observed Cmax [2]: No clear relationships
- Prolongation of the QT interval [3]: no prolongation of the QT interval
- Improvement in the trough FEV1 ([4]; after 28 days of treatment): 155 to 277 mL
- Dose response of QTc prolongation [4]: no apparent dose response
- Onset of action [4]: rapid onset of action
- Tolerability [4]: well tolerated
- Prolongation of various QTc intervals ([4]; in comparison with placebo or salmeterol): 3 to 5 ms
- Effect on glucose levels, potassium levels, heart rate, or blood pressure ([4]; safety findings of the primary publication): no effect
- Increase in the trough FEV1 from 400 to 800 μg ([4]; total daily dose): only a small increase
